Tests used:
Blood [1] = assay: Biodistribution in LPS treated C57BL/6N mouse blood at 50 uCi/110 uL, iv administered 6 hrs […] LPS challenge measured after 2 hrs post drug dose; type: ADME, organism-based; settings: in vivo
In short: (§1)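 Male C57BL/6N mice aged 6-8 weeks received E. coli O127:B8 LPS in PBS, 10 mg/kg i.v., 6 h before tracer. Tracer ~50 μCi in 10% ethanol/saline, i.v. tail vein. Sacrifice was at 5 min, 30 min, 1 h or 2 h post-injection. Organs were weighed and gamma-counted with injectate standards. Data are %ID/g, mean ± SD, n = 4.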

Lung [2] = assay: Biodistribution in C57BL/6N mouse lung at 50 uCi/110 uL, iv after 1 hr; type: ADME, organism-based; settings: in vivo
In short: (§2)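 Untreated (control) male C57BL/6N mice aged 6-8 weeks. HPLC-purified tracer, ~50 μCi in 10% ethanol/saline, given i.v. via the tail vein. Mice were sacrificed at 5 min, 30 min, 1 h and 2 h post-injection. Tissues were removed, weighed and gamma-counted against diluted injectate standards. Data are %ID/g, mean ± SD, n = 4.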

Kidney [3] = assay: Biodistribution in LPS treated C57BL/6N mouse kidney at 50 uCi/110 uL, iv administered 6 hrs […] LPS challenge measured after 2 hrs post drug dose; type: ADME, organism-based; settings: in vivo
In short: (§3)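 Male C57BL/6N mice, 6-8 weeks; LPS (E. coli O127:B8) in PBS, 10 mg/kg i.v., given 6 h before tracer. HPLC-purified [18F]tracer ~50 μCi in 10% ethanol/saline i.v. via tail vein. Killed at 5 min, 30 min, 1 h or 2 h; tissues weighed and gamma-counted against diluted injectate standards. Reported as %ID/g, mean ± SD, n = 4.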

Heart [4] = assay: Biodistribution in LPS treated C57BL/6N mouse heart at 50 uCi/110 uL, iv administered 6 hrs […] LPS challenge measured after 5 mins post drug dose; type: ADME, organism-based; settings: in vivo; in short: as §1
Heart [5] = assay: Biodistribution in LPS treated C57BL/6N mouse heart at 50 uCi/110 uL, iv administered 6 hrs […] LPS challenge measured after 2 hrs post drug dose; type: ADME, organism-based; settings: in vivo; in short: as §1
Muscle tissue [6] = assay: Biodistribution in LPS treated C57BL/6N mouse muscle at 50 uCi/110 uL, iv administered 6 hrs […] LPS challenge measured after 1 hr post drug dose; type: ADME, organism-based; settings: in vivo; in short: as §3
Liver [7] = assay: Biodistribution in C57BL/6N mouse liver at 50 uCi/110 uL, iv after 30 mins; type: ADME, organism-based; settings: in vivo, 0.5 h; in short: as §2
Bone [8] = assay: Biodistribution in LPS treated C57BL/6N mouse bone at 50 uCi/110 uL, iv administered 6 hrs […] LPS challenge measured after 30 mins post drug dose; type: ADME, organism-based, Bone element; settings: in vivo, 0.5 h; in short: as §1
Blood [9] = assay: Biodistribution in C57BL/6N mouse blood at 50 uCi/110 uL, iv after 5 mins; type: ADME, organism-based; settings: in vivo; in short: as §2
Brain [10] = assay: Biodistribution in C57BL/6N mouse brain at 50 uCi/110 uL, iv after 30 mins; type: ADME, organism-based; settings: in vivo, 0.5 h; in short: as §2
[11] = Metabolic stability in Sprague-Dawley rat plasma assessed as parent compound remaining at 400 uCi, iv after 30 mins by HPLC; type: ADME, organism-based; settings: read-out: Stability
In short: (§4)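 Anesthetized male Sprague-Dawley rat given 400 μCi [18F]tracer in 10% ethanol/saline i.v. via tail vein. Blood drawn by cardiac puncture at 5 and 30 min. Plasma separated by centrifugation, treated with 3 equivalents of acetonitrile and centrifuged; supernatant filtered and analysed by HPLC. Samples kept on ice.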

Lung [12] = assay: Biodistribution in LPS treated C57BL/6N mouse lung at 50 uCi/110 uL, iv administered 6 hrs […] LPS challenge measured after 2 hrs post drug dose; type: ADME, organism-based; settings: in vivo; in short: as §3
Heart [13] = assay: Biodistribution in LPS treated C57BL/6N mouse heart at 50 uCi/110 uL, iv administered 6 hrs […] LPS challenge measured after 1 hr post drug dose; type: ADME, organism-based; settings: in vivo; in short: as §1
Blood [14] = assay: Biodistribution in LPS treated C57BL/6N mouse blood at 50 uCi/110 uL, iv administered 6 hrs […] LPS challenge measured after 1 hr post drug dose; type: ADME, organism-based; settings: in vivo; in short: as §1
Brain [15] = assay: Biodistribution in LPS treated C57BL/6N mouse brain at 50 uCi/110 uL, iv administered 6 hrs […] LPS challenge measured after 1 hr post drug dose; type: ADME, organism-based; settings: in vivo; in short: as §1
Bone [16] = assay: Biodistribution in C57BL/6N mouse bone at 50 uCi/110 uL, iv after 30 mins; type: ADME, organism-based, Bone element; settings: in vivo, 0.5 h; in short: as §2
Muscle tissue [17] = assay: Biodistribution in C57BL/6N mouse muscle at 50 uCi/110 uL, iv after 1 hr; type: ADME, organism-based; settings: in vivo; in short: as §2
Heart [18] = assay: Biodistribution in C57BL/6N mouse heart at 50 uCi/110 uL, iv after 1 hr; type: ADME, organism-based; settings: in vivo; in short: as §2
Bone [19] = assay: Biodistribution in LPS treated C57BL/6N mouse bone at 50 uCi/110 uL, iv administered 6 hrs […] LPS challenge measured after 2 hrs post drug dose; type: ADME, organism-based, Bone element; settings: in vivo; in short: as §1
Kidney [20] = assay: Biodistribution in LPS treated C57BL/6N mouse kidney at 50 uCi/[…], iv administered […] measured after 5 mins post drug dose; type: ADME, organism-based; settings: in vivo; in short: as §3
Liver [21] = assay: Biodistribution in C57BL/6N mouse liver at 50 uCi/110 uL, iv after 2 hrs; type: ADME, organism-based; settings: in vivo; in short: as §2
Lung [22] = assay: Biodistribution in LPS treated C57BL/6N mouse lung at 50 uCi/110 uL, iv administered 6 hrs […] LPS challenge measured after 1 hr post drug dose; type: ADME, organism-based; settings: in vivo; in short: as §3
Liver [23] = assay: Biodistribution in LPS treated C57BL/6N mouse liver at 50 uCi/110 uL, iv administered 6 hrs […] LPS challenge measured after 30 mins post drug dose; type: ADME, organism-based; settings: in vivo, 0.5 h; in short: as §3
Muscle tissue [24] = assay: Biodistribution in C57BL/6N mouse muscle at 50 uCi/110 uL, iv after 2 hrs; type: ADME, organism-based; settings: in vivo; in short: as §2
Bone [25] = assay: Biodistribution in LPS treated C57BL/6N mouse bone at 50 uCi/110 uL, iv administered 6 hrs […] LPS challenge measured after 5 mins post drug dose; type: ADME, organism-based, Bone element; settings: in vivo; in short: as §1
Kidney [26] = assay: Biodistribution in C57BL/6N mouse kidney at 50 uCi/110 uL, iv after 1 hr; type: ADME, organism-based; settings: in vivo; in short: as §2
Bone [27] = assay: Biodistribution in C57BL/6N mouse bone at 50 uCi/110 uL, iv after 1 hr; type: ADME, organism-based, Bone element; settings: in vivo; in short: as §2
Muscle tissue [28] = assay: Biodistribution in LPS treated C57BL/6N mouse muscle at 50 uCi/110 uL, iv administered 6 hrs […] LPS challenge measured after 30 mins post drug dose; type: ADME, organism-based; settings: in vivo, 0.5 h; in short: as §3
Lung [29] = assay: Biodistribution in LPS treated C57BL/6N mouse lung at 50 uCi/110 uL, iv administered 6 hrs […] LPS challenge measured after 5 mins post drug dose; type: ADME, organism-based; settings: in vivo; in short: as §3
Heart [30] = assay: Biodistribution in C57BL/6N mouse heart at 50 uCi/110 uL, iv after 2 hrs; type: ADME, organism-based; settings: in vivo; in short: as §2
Lung [31] = assay: Biodistribution in C57BL/6N mouse lung at 50 uCi/110 uL, iv after 2 hrs; type: ADME, organism-based; settings: in vivo; in short: as §2
Liver [32] = assay: Biodistribution in LPS treated C57BL/6N mouse liver at 50 uCi/110 uL, iv administered 6 hrs […] LPS challenge measured after 1 hr post drug dose; type: ADME, organism-based; settings: in vivo; in short: as §3
[33] = Metabolic stability in Sprague-Dawley rat plasma assessed as parent compound remaining at 400 uCi, iv after 5 mins by HPLC; type: ADME, organism-based; settings: read-out: Stability; in short: as §4
Bone [34] = assay: Biodistribution in C57BL/6N mouse bone at 50 uCi/110 uL, iv after 2 hrs; type: ADME, organism-based, Bone element; settings: in vivo; in short: as §2
Heart [35] = assay: Biodistribution in C57BL/6N mouse heart at 50 uCi/110 uL, iv after 30 mins; type: ADME, organism-based; settings: in vivo, 0.5 h; in short: as §2

In the case of `Cc1cc(N)nc(CC(C)[18F])c1` (stereo not given), the Drug uptake (Blood [1]) is reported as 0.23 % ID/g, the Drug uptake (Lung [2]) is reported as 0.31 % ID/g and the Drug uptake (Kidney [3]) is reported as 0.91 % ID/g. The Drug uptake (Heart [4]) was 2.03 % ID/g, the Drug uptake (Heart [5]) was 0.12 % ID/g and the Drug uptake (Muscle tissue [6]) was 0.78 % ID/g. The Drug uptake (Liver [7]) was 10.7 % ID/g, the Drug uptake (Bone [8]) was 3.7 % ID/g and the Drug uptake (Blood [9]) was 2.37 % ID/g. For the same compound, the Drug uptake (Brain [10]) was 0.28 % ID/g, the remaining at 0.5 h [11] was 20.2% and the Drug uptake (Lung [12]) was 0.18 % ID/g. For the same compound, the Drug uptake (Heart [13]) was 0.41 % ID/g, the Drug uptake (Blood [14]) was 0.86 % ID/g and the Drug uptake (Brain [15]) was 0.19 % ID/g. It also gave a Drug uptake (Bone [16]) of 2.26 % ID/g, a Drug uptake (Muscle tissue [17]) of 0.27 % ID/g and a Drug uptake (Heart [18]) of 0.19 % ID/g. It also gave a Drug uptake (Bone [19]) of 3.77 % ID/g, a Drug uptake (Kidney [20]) of 26.7 % ID/g and a Drug uptake (Liver [21]) of 0.74 % ID/g. The Drug uptake (Lung [22]) was 0.73 % ID/g, the Drug uptake (Liver [23]) was 7.06 % ID/g and the Drug uptake (Muscle tissue [24]) was 0.34 % ID/g. It also gave a Drug uptake (Bone [25]) of 1.59 % ID/g, a Drug uptake (Kidney [26]) of 2.2 % ID/g and a Drug uptake (Bone [27]) of 2.57 % ID/g. For the same compound, the Drug uptake (Muscle tissue [28]) was 1.06 % ID/g, the Drug uptake (Lung [29]) was 4.32 % ID/g and the Drug uptake (Heart [30]) was 0.08 % ID/g. The Drug uptake (Lung [31]) was 0.15 % ID/g, the Drug uptake (Liver [32]) was 2.63 % ID/g and the remaining at 5 min [33] was 40.3%. The Drug uptake (Bone [34]) was 5.59 % ID/g and the Drug uptake (Heart [35]) was 0.6 % ID/g.
